Reference: ChEMBL document CHEMBL1817578, “2-({6-[(3R)-3-amino-3-methylpiperidine-1-yl]-1,3-dimethyl-2,4-dioxo-1,2,3,4-tetrahydro-5H-pyrrolo[3,2-d]pyrimidine-5-yl}methyl)-4-fluorobenzonitrile (DSR-12727): a potent, orally active dipeptidyl peptidase IV inhibitor without mechanism-based inactivation of CYP3A” (Bioorg Med Chem, 2011)
The source made the active and inactive calls. The rule behind the calls is not given here.

Experiments:
Dipeptidyl peptidase 4 = Dipeptidyl peptidase 4 (Homo sapiens, UniProt P27487); experiment: Inhibition of DPP4 in human plasma assessed as formation of 7-amino-4-methylcoumarin from glycyl-L-proline 4-methylcoumaryl-7-amide by fluorescence assay
Dipeptidyl peptidase 4, sequence (P27487 whole entry): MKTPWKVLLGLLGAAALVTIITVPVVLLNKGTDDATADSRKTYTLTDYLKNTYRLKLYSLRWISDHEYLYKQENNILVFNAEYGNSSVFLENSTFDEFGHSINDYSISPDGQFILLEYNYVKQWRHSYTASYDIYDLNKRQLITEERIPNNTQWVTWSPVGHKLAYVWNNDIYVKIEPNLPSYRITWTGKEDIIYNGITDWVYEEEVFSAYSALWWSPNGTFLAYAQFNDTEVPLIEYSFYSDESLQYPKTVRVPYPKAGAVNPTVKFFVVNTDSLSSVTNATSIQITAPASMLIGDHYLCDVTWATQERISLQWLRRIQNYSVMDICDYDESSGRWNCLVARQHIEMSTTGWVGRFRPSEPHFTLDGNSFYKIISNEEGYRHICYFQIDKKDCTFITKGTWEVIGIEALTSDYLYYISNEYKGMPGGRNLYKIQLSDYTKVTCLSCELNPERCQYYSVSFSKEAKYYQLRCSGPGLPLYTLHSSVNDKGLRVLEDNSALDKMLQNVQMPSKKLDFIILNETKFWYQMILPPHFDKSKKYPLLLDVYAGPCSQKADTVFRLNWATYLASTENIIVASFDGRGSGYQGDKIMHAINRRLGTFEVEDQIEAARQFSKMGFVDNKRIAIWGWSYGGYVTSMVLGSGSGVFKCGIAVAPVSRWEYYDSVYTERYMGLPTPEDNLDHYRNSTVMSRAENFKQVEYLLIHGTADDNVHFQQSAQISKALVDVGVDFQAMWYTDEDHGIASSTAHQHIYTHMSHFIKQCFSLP

Rattus norvegicus [1] = experiment: Antidiabetic activity in po dosed Zucker fatty rat assessed as reduction of blood glucose level pretreated 30 mins before glucose challenge by oral glucose tolerance test; assay type: functional, organism-based
Outline: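 Male Zucker fatty rats, 10 weeks old, fasted 24 h, with Zucker lean rats as reference. Oral dose of 0.03–1.0 mg/kg in 0.5% methylcellulose, or vehicle alone, 30 min before oral glucose at 2 g/kg. Tail blood taken at -30, 0, 10, 30, 60 and 120 min and deproteinized with perchloric acid. Glucose measured by colorimetric kit (A505–A700) in duplicate. AUC over 0–120 min; n = 4–9; Dunnett test.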

Dipeptidyl peptidase 8 = Dipeptidyl peptidase 8 (Homo sapiens, UniProt Q6V1X1); experiment: Inhibition of DPP8
Dipeptidyl peptidase 8, sequence (Q6V1X1 whole entry): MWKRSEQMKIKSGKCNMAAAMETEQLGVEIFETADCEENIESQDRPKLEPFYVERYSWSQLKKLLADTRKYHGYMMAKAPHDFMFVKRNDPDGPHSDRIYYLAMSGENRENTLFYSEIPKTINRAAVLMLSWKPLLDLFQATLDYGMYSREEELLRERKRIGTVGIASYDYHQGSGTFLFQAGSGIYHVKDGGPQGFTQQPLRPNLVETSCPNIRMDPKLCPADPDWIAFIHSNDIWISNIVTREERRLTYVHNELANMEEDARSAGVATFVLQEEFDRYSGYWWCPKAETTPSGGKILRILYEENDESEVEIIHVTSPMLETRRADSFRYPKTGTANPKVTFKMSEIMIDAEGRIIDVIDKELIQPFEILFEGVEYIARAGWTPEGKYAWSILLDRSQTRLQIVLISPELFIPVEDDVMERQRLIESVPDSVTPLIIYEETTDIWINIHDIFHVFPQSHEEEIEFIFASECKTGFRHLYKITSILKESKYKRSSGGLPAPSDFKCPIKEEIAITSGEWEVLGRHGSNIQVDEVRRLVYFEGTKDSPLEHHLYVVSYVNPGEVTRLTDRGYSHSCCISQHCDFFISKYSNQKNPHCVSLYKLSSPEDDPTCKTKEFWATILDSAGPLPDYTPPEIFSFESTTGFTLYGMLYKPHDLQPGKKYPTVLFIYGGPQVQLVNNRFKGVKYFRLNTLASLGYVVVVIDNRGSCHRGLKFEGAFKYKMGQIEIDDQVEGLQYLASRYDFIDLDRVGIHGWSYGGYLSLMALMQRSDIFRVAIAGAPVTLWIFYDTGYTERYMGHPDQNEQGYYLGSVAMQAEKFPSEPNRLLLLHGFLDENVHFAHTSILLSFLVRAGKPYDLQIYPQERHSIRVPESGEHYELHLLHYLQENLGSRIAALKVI

Xaa-Pro aminopeptidase 2 = Xaa-Pro aminopeptidase 2 (Homo sapiens, UniProt O43895); experiment: Inhibition of aminopeptidase P
Xaa-Pro aminopeptidase 2, sequence (O43895 whole entry): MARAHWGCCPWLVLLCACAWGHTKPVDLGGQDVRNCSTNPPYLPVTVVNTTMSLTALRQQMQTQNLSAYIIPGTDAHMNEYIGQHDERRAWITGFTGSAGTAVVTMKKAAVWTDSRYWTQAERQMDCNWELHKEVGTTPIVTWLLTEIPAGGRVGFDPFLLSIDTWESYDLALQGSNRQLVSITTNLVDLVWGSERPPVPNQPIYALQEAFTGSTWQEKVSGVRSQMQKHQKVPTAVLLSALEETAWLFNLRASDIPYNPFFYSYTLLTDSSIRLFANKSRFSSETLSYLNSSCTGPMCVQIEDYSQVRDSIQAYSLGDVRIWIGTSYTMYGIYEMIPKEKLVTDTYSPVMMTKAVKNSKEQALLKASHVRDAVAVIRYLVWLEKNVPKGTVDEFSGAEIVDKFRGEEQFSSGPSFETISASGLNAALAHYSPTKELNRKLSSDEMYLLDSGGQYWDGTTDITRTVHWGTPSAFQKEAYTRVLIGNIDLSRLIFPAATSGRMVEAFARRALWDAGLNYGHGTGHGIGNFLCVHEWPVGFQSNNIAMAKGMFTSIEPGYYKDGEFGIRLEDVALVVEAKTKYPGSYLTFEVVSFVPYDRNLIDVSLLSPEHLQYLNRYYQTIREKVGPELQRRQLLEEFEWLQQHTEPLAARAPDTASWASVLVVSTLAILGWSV

[2] = molecular target: T1, Muscarinic acetylcholine receptor M1 (Homo sapiens, UniProt P11229); experiment: Binding affinity to muscarinic receptor 1
T1 sequence (P11229 whole entry): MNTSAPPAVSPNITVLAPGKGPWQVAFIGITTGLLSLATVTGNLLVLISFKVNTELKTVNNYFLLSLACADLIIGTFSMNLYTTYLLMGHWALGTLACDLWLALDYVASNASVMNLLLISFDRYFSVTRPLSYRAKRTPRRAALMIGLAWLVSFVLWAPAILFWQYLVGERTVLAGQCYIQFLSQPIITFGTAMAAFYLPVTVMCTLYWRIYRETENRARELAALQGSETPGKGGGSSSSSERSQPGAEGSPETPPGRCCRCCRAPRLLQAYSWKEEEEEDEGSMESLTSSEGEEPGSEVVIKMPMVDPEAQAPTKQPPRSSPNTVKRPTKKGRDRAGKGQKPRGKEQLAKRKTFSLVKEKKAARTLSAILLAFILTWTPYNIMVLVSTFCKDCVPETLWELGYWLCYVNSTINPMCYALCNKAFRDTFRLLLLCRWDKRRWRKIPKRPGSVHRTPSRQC

[3] = molecular target: T2, Muscarinic acetylcholine receptor M4 (Homo sapiens, UniProt P08173); experiment: Binding affinity to muscarinic receptor 4
T2 sequence (P08173 whole entry): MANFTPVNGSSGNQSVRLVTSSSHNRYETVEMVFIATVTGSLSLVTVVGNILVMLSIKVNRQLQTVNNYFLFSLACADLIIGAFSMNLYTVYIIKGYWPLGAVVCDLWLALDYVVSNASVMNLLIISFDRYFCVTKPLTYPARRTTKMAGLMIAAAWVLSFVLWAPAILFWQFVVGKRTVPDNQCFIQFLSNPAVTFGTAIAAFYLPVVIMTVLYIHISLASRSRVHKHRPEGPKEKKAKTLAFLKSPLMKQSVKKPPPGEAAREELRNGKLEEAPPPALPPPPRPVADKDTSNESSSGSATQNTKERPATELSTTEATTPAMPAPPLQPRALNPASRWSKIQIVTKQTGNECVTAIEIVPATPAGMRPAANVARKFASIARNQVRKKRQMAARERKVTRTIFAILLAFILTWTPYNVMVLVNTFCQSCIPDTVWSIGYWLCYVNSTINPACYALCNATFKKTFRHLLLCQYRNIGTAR

Cytochrome P450 1A2 = molecular target: T3, Cytochrome P450 1A2 (Homo sapiens, UniProt P05177); experiment: Inhibition of CYP1A2; assay type: ADME
T3 sequence (P05177 whole entry): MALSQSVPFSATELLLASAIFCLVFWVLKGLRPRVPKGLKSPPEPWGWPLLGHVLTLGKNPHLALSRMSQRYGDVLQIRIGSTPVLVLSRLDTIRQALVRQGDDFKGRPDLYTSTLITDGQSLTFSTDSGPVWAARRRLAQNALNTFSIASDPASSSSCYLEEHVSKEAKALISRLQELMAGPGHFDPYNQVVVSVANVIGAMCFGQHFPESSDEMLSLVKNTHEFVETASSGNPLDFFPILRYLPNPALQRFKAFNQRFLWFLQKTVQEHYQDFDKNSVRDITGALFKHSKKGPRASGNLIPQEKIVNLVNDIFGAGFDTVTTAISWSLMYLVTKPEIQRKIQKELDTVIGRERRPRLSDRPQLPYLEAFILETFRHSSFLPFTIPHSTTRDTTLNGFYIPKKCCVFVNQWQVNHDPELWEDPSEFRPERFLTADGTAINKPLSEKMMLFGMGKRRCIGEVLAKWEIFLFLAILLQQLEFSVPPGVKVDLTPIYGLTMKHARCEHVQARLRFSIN

Cytochrome P450 2C8 = molecular target: T4, Cytochrome P450 2C8 (Homo sapiens, UniProt P10632); experiment: Inhibition of CYP2C8; assay type: ADME
T4 sequence (P10632 whole entry): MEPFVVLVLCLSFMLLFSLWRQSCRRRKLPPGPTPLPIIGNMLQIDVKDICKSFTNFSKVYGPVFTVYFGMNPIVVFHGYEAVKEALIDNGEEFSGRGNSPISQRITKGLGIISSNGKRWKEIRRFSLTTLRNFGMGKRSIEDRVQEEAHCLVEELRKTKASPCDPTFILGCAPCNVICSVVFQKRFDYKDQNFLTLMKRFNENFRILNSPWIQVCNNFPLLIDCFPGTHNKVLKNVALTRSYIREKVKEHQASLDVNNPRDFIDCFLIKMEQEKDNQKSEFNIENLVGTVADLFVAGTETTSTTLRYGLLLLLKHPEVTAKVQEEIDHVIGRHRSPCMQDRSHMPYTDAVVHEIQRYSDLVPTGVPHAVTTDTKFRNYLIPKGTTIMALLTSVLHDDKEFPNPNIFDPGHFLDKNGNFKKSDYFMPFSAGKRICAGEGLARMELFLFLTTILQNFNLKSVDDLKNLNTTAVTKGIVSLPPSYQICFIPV

[4] = Half life in rat at 1 mg/kg, iv; assay type: ADME, organism-based; parameters: dose 1 mg/kg, route intravenous; conditions: in vivo
[5] = Volume of distribution at steady state in dog at 1 mg/kg, iv; assay type: ADME, organism-based, Canis lupus familiaris; parameters: dose 1 mg/kg, route intravenous; conditions: in vivo, read-out: Vdss
Rattus norvegicus [6] = experiment: In vivo inhibition of DPP4 in Zucker fatty rat plasma assessed as AMC production at 3 mg/kg, po after 3 hrs by fluorescence microplate reader analysis; assay type: functional, organism-based; parameters: dose 3 mg/kg
Outline: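 Male Zucker fatty rats, 9 weeks old, fasted 24 h and kept fasted to 12 h post-dose; test compound solution given by oral gavage at 1.0 or 3.0 mg/kg. Blood sampled at -0.5 h and 0.25–24 h. Plasma DPP-4 measured as AMC release from Gly-Pro-MCA (100 µmol/L working solution), pH 7.8 HEPES buffer, Ex 380/Em 460 nm for 3 min, AMC calibration, duplicates; n = 4–5.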

[7] = Solubility of the compound in buffered water at pH 1.2 to 6.8; assay type: physicochemical
Outline: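 Free amine form dissolved in buffered water at pH 1.2, 5.5 and 6.8.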

[8] = Toxicity in rat assessed as organ toxicity after 2 weeks repeated dosage; assay type: organism-based; conditions: in vivo
Outline: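 2-week repeated-dose toxicity study; rats n = 5 per sex, monkeys n = 1 per sex.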

IC50 (Dipeptidyl peptidase 4): 0.0011 µM
IC50 (Dipeptidyl peptidase 8): > 50 µM
IC50 (Xaa-Pro aminopeptidase 2): > 50 µM
IC50 [2]: > 10 µM
IC50 [3]: > 10 µM
IC50 (Cytochrome P450 1A2): > 50 µM
IC50 (Cytochrome P450 2C8): > 50 µM
half-life [4]: 4.1 h
Vd [5]: 5.8 L/kg
solubility [7]: > 1 mg/mL
Compound: Cn1c(=O)c2c(cc(N3CCC[C@@](C)(N)C3)n2Cc2cc(F)ccc2C#N)n(C)c1=O
Activity (Rattus norvegicus [1]): Dose-dependent effect
inhibition (Rattus norvegicus [6]): Active
NOAEL at 336 h [8]: 60 mg/kg/day
